One data set has as its system Fusarium culmorum. The data set is described as follows: Inhibition of 3-acetyldeoxynivalenol production by Fusarium culmorum in liquid culture. Format: functional, organism-based.
Data set [1] has as its system Fusarium graminearum. The data set is described as follows: Downregulation of Tri6 gene expression in Fusarium graminearum at 300 to 1000 uM measured after 72 hr by quantitative-RT-PCR analysis. Format: functional, organism-based. The essentials: (§1)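 Spores (1 × 10^5/tube) grown in 5 mL SYEP medium with shaking at 300 rpm, 26.5 °C, for 72 h, with or without compound at 300 or 1000 µM. Mycelial total RNA was used for SYBR Green qRT-PCR on cDNA from 0.005 µg RNA: 95 °C 10 min, then 40 cycles of 95 °C 15 s / 60 °C 1 min. Normalised to β-tubulin mRNA; n = 3.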

For data set [2], the system named is Fusarium graminearum. The data set is described as follows: Downregulation of Tri4 gene expression in Fusarium graminearum at 300 to 1000 uM measured after 72 hr by quantitative-RT-PCR analysis. In kind it is functional, organism-based. The essentials:
as §1

For data set [3], the system named is Fusarium graminearum. In kind it is functional, organism-based.
Data set [4] has as its system Fusarium graminearum. The data set is described as follows: microbe, parasite or virus in culture. In kind it is functional.
Data set [5] relates to Fusarium graminearum. The data set is described as follows: microbe, parasite or virus in culture. Format: functional. The source holds these as a separate data set.
The test system of data set [6] is Fusarium graminearum. The data set is described as follows: Downregulation of Tri10 gene expression in Fusarium graminearum at 300 to 1000 uM measured after 72 hr by quantitative-RT-PCR analysis. Format: functional, organism-based. The essentials: as §1
Data set [7] has as its system Fusarium graminearum. The data set is described as follows: Effect on deoxynivalenol synthetic pathway intermediates accumulation in Fusarium graminearum at 1000 uM by TLC analysis. Format: functional, organism-based. The essentials:
(§2)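 Pooled broth (5 × 10 mL) was split into filtrate and mycelia. Filtrate was extracted with ethyl acetate and mycelia with methanol. n-Hexane and ethyl acetate fractions were examined spectroscopically for intermediate signals such as trichodiene.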

Data set [8] deals with Fusarium graminearum. The data set is described as follows: Downregulation of Tri5 gene expression in Fusarium graminearum at 300 to 1000 uM measured after 72 hr by quantitative-RT-PCR analysis. Format: functional, organism-based. In short, it runs like this: as §1
Data set [9] deals with Fusarium graminearum. The data set is described as follows: microbe, parasite or virus in culture. Format: functional, organism-based. Conditions: 168 h.
In data set [10] the test system is Fusarium graminearum. The data set is described as follows: Growth inhibition of Fusarium graminearum assessed as mycelial weight at 26.5 degC after 7 days. In kind it is organism-based. Conditions: in vivo, 168 h. In short, it runs like this: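 Methanolic sample added to 5 mL SYEP (sucrose 5%, yeast extract 0.1%, polypeptone 0.1%), final methanol 0.3%. Inoculated with 1 × 10^5 spores/tube and shaken at 300 rpm, 26.5 °C, for 7 days. Mycelia were collected on cheesecloth, washed with water, dried at 100 °C for 3 h and weighed.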

Data set [11] has as its system Fusarium graminearum. The data set is described as follows: Effect on deoxynivalenol synthetic pathway intermediates accumulation in Fusarium graminearum at 30 uM by TLC analysis. In kind it is functional, organism-based. In short, it runs like this: as §2
Data set [12] has as its system Fusarium graminearum. The data set is described as follows: Downregulation of Tri4 gene expression in Fusarium graminearum at 3 to 30 uM at 26.5 degC measured after 48 to 144 hr by quantitative-RT-PCR analysis. Format: functional, organism-based. In short, it runs like this: (§3)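 SYEP liquid medium (5 mL/tube) inoculated with 1 × 10^5 spores and shaken at 300 rpm, 26.5 °C, with or without compound at 3 or 30 µM, for 48, 96 or 144 h. Total RNA was taken from the mycelia. SYBR Green real-time RT-PCR was run on cDNA from 0.005 µg RNA: 95 °C 10 min, then 40 cycles of 95 °C 15 s / 60 °C 1 min. β-tubulin mRNA was the reference; n = 3.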

For data set [13], the system named is Fusarium graminearum. The data set is described as follows: Downregulation of Tri5 gene expression in Fusarium graminearum at 3 to 30 uM at 26.5 degC measured after 48 to 144 hr by quantitative-RT-PCR analysis. In kind it is functional, organism-based. The essentials:
as §3

For data set [14], the system named is Fusarium graminearum. The data set is described as follows: Downregulation of Tri6 gene expression in Fusarium graminearum at 26.5 degC measured after 48 to 96 hr by quantitative-RT-PCR analysis. In kind it is functional, organism-based. In short, it runs like this:
as §3

For data set [15], the system named is Fusarium graminearum. The data set is described as follows: Downregulation of Tri10 gene expression in Fusarium graminearum at 26.5 degC measured after 48 to 96 hr by quantitative-RT-PCR analysis. In kind it is functional, organism-based. In short, it runs like this: as §3
The subject of data set [16] is Fusarium graminearum. In kind it is functional, organism-based. The source holds these as a separate data set.

The structures appear in SMILES notation. Activity calls are given as the source filed them. The rule behind the calls is not given here.

`CC(=O)c1cccc2oc(=O)[nH]c12` [4-ACETYL-2-BENZOXAZOLINONE] registered an IC50 in the data set on Fusarium culmorum of 4 µM.
With `CC1=CC(=O)[C@@H](C(C)C)CC1` [(-)-PIPERITONE], the inhibition result in the data set with Fusarium graminearum [1], with Fusarium graminearum [2], in the data set with Fusarium graminearum [6] and in the data set on Fusarium graminearum [8] was “Active” throughout. Further, the IC50 came out at 61.2 ppm in the data set on Fusarium graminearum [3] and 306 µM in the data set with Fusarium graminearum [9]. The compound also came in with an inhibition at 5.7 ppm in the data set with Fusarium graminearum [4] of 20%. In the data set with Fusarium graminearum [5], testing at 152 ppm gave an inhibition of 25%. Moreover, the outcome in the data set on Fusarium graminearum [7] was inactive. For the same compound, in the data set with Fusarium graminearum [10], the Activity entry is reported as “Non-toxic”.
Regarding `COc1cc2c(cc1OC)OC(C)(C)C=C2` [PROCOCENE II], the result in the data set on Fusarium graminearum [11] was inactive. Also, the inhibition entry with Fusarium graminearum [12] and with Fusarium graminearum [13] was “Active” each time. Further, the IC50 was 0.36 ppm with Fusarium graminearum [3], 2 ppm in the data set with Fusarium graminearum [16] and 1.2 µM in the data set on Fusarium graminearum [9]. Also, the inhibition result in the data set with Fusarium graminearum [14] and in the data set on Fusarium graminearum [15] was “Dose-dependent effect” in each case. Besides, the Activity entry with Fusarium graminearum [10] was “Non-toxic”.
As to `COc1ccc2c(c1)OC(C)(C)C=C2` [PROCOCENE I], the IC50 in the data set with Fusarium graminearum [3] is 1.3 ppm; in the data set on Fusarium graminearum [9] it was 16.6 µM. In addition, the inhibition at 5.7 ppm in the data set on Fusarium graminearum [4] was found to be 20%. The compound further returned an inhibition at 152 ppm in the data set on Fusarium graminearum [5] of 25%.

One may read the inhibition as the change of the read-out against control, counted positive when it falls.

Source of the values: ChEMBL document CHEMBL3045425, “Isolation and identification of precocenes and piperitone from essential oils as specific inhibitors of trichothecene production by Fusarium graminearum” (J Agric Food Chem, 2009).
